From PubChem
TMEM16A inh – blocks the mouse calcium-activated chloride channel TMEM16A. actives 1.2% (n = 310,000). HEK293 TMEM16A/YFP iodide influx fluorescence, ionomycin. Q8BHY3. normalized B-score (activity score, 25-100; higher = stronger inhibition) at 10 µM. AID 588511;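 active = ratio plate-corrected score three or more library SD toward inhibition, starting fluorescence score within five deviations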;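 note: score derived from kinetic fluorescence span divided by baseline fluorescence per well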
Target sequence (Q8BHY3 whole entry, looked up): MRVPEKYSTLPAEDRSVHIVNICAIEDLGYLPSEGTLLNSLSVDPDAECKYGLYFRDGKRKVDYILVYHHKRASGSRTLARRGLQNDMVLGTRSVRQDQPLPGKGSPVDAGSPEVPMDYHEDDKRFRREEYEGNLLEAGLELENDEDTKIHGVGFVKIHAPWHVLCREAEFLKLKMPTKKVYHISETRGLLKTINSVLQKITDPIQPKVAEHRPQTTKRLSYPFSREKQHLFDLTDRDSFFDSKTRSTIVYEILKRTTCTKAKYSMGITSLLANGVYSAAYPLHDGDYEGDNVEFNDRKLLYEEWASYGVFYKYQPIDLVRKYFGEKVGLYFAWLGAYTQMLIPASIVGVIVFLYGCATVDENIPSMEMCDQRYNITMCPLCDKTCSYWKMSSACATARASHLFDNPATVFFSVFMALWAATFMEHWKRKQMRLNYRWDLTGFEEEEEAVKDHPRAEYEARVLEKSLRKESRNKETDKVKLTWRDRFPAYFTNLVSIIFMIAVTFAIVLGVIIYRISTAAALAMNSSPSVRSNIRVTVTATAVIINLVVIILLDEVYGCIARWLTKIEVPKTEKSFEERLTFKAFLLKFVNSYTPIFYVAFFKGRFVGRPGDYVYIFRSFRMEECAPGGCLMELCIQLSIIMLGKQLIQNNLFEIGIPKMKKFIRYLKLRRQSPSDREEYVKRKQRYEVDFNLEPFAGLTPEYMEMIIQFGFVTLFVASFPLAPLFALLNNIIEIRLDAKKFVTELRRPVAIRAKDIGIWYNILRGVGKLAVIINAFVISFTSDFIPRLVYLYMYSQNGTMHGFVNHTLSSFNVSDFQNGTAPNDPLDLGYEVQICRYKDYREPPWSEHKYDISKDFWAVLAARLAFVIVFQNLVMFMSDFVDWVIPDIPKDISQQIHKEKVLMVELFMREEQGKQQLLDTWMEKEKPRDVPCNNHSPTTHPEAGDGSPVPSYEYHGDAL
DNA FID counter – counter-screen for HCV NS3 helicase inhibitors: DNA intercalator displacement; DNA fluorescent intercalator displacement, fluorescence; inhibition, % at 7.9 µM; actives 0.17% (n = 290,000); AID 1845; in the data active = inhibition above about 37%;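 note: 0% = vehicle and 100% = reference compound; higher means more ethidium bromide displaced from hairpin DNA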
TMEM16A act – activators or potentiators of mouse TMEM16A chloride channel; Q8BHY3; HEK293 TMEM16A/YFP-H148Q/I152L, iodide quench fluorescence; active compounds read low; B-score at 10 µM; actives 0.3% (n = 340,000);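 active = fluorescence-ratio B-score plate-corrected deviation score at least 3 library SD below zero, with starting fluorescence score within 5 deviations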;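 note: channel opened by trigger with iodide after compound preincubation; score built on the fluorescence ratio of max minus min over baseline; more negative score means more quench and so TMEM16A activation or potentiation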
Apaf-1 inh – human Apaf-1 inhibition; O14727; reconstituted apoptosome caspase-3 activity, DEVD-Rh110 fluorescence; inhibition, % at 20 µM; actives 0.71% (n = 330,000); active = inhibition of at least 40% at 20 µM;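 note: plate controls were DMSO wells for no effect and DEVD-CHO caspase inhibitor wells for full effect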
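Assay system – apoptosome proteins · Medium – Hepes buffer, pH 7.5 · Also added – cytochrome c with DEVD-Rh110 · Timing – 30 min compound preincubation, 50 min activation, room temperature · Detection – Rh110 fluorescence, excitation 480 nm, emission 540 nm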
UBC13 polyUb – human UBC13 polyubiquitination inhibition. actives 0.47% (n = 330,000). inhibition, % at 20 µM. UBC13 polyubiquitin chain formation, TR-FRET. AID 485273; in the data active = inhibition above about 45%, passing the limit was not always enough
TMEM16A reconf – re-confirmation of mouse TMEM16A chloride channel inhibitors | shares compounds with TMEM16A inh | HEK293 TMEM16A/YFP-H148Q, iodide quench fluorescence; ionomycin added to raise cell calcium | inhibition, % at 10 µM | actives 39% (n = 2,300);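 active = mean duplicate percent inhibition, scaled so buffer wells are 0 and the reference blocker 100, over three buffer SD above buffer mean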
HEK293 Ca mobil – alters calcium mobilization in TMEM16A HEK293 cells, counter-screen. shares compounds with TMEM16A inh. TMEM16A/YFP HEK293, Fluo4 calcium mobilization. actives 2% (n = 2,300). calcium response (% of ionomycin), % at 10 µM. AID 652231;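 active = duplicate-averaged calcium signal over 20% of the ionomycin maximum, relative to buffer baseline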;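 note: each well's signal is peak minus trough fluorescence divided by its pre-addition baseline; 0% = buffer wells and 100% = ionomycin wells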
Parental YFP cnt – parental YFP-HEK293 iodide quench counter-screen activity; shares compounds with TMEM16A inh; ionomycin; YFP ratio F(max-min)/F0 at 10 µM; 2,300 tested, under 10 active;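 active = yellow fluorescent protein signal ratio exceeding the buffer control mean by over 5 SD of those controls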;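 note: ratio is mean of duplicate wells from kinetic YFP trace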
ClC-1 inh – rat ClC-1 inhibition, TMEM16A specificity screen. CHO ClC-1-YFP, iodide influx fluorescence quench; iodide control reads 0, buffer control 100. shares compounds with TMEM16A inh. 2,300 tested, under 10 active. ratio percent, % at 10 µM;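 active = duplicate-mean ratio percent above the mean of iodide-only control wells, which defines zero, plus 5 of their SD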;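 note: higher percent means stronger block of ClC-1 iodide influx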
Numbers without * were called inactive; i = inactive; nt = no result given. Shown are actives, neighbours in structure and some others; about 2.4% of the full set was active somewhere.

SMILES	TMEM16A inh	DNA FID counter	TMEM16A act	Apaf-1 inh	UBC13 polyUb	TMEM16A reconf	HEK293 Ca mobil	Parental YFP cnt	ClC-1 inh
Cc1ccc(-n2c(C)cc(C(=O)COc3c(CO)cc(F)cc3CO)c2C)cc1C	25*	-29	i	7	6	32%*	i	-1.1	-4
O=C(NCCc1ccc(Cl)cc1)C1CCCN1C(=O)Nc1ccccc1 (stereo not drawn)	i	-12	i	-18	6	nt	nt	nt	nt
CCCCCCN1C=CC=C/C1=C\C=C(C#N)C#N	i	-8	i	0	-44	nt	nt	nt	nt
COc1ccc(S(=O)(=O)N2CCOCC2)cc1NC(=O)c1ccc(OC(F)F)cc1	nt	nt	i	4	-6	nt	nt	nt	nt
Cc1ccc(NC(=O)/C(C#N)=C/c2ccc(C)s2)c(C)c1	i	-4	i	5	-18	i	i	-1.1	10
CC(O)[C@H]1CN=C(N)N1CCc1cc(C(F)(F)F)cc(C(F)(F)F)c1 (stereo partly drawn)	i	nt	i	5	11	nt	nt	nt	nt
COc1ccc([C@H]2CC(=O)C=C(c3ccc4ccccc4c3)C2)cc1OC	nt	nt	i	22	6	nt	nt	nt	nt
CC(C)Cn1c(N)c(C(=O)COC(=O)C2CC(=O)N(c3ccc4c(c3)OCCO4)C2)c(=O)n(C)c1=O (stereo not drawn)	i	nt	i	7	1	nt	nt	nt	nt
CNc1nc(SCc2ccccc2Cl)nc2c1CCCC2	100*	-3	i	18	22	56%*	i	-1.1	0
COc1nc(Nc2ccccc2F)nc(OC)n1	i	0	i	-8	10	nt	nt	nt	nt
O=C(CSc1ccncc1)Nc1ccc2ccccc2c1	i	-6	i	0	10	nt	nt	nt	nt
O=C(CSc1nc2ccccc2[nH]1)Nc1nc(-c2cccc(Br)c2)cs1	i	4	i	6	15	nt	nt	nt	nt
O=C(Nc1cc(S(=O)(=O)N2CCOCC2)ccc1O)c1ccc(NS(=O)(=O)c2ccc(Cl)s2)cc1	i	11	i	2	-7	nt	nt	nt	nt
Cc1cc(N)ccc1-n1nc2ccccc2n1	i	nt	i	-6	14	nt	nt	nt	nt
CCn1c(CNC(=O)COc2ccc(C(C)C)cc2)nnc1SCC(=O)Nc1ccccc1F	i	-37	i	10	9	nt	nt	nt	nt
CC1CN(S(=O)(=O)c2ccc(C(=O)Nc3nnc(-c4ccc5c(c4)CCCC5)o3)cc2)CC(C)O1 (stereo not drawn)	100*	-10	i	28	-85	32%*	i	-1	-14
O=C1CC(c2ccco2)Cc2nc(N3CCN(Cc4ccc5c(c4)OCO5)CC3)ncc21 (stereo not drawn)	25*	-7	i	16	-10	i	i	-0.95	-4
Cc1c(C(=O)Nc2ccc(Oc3ccccc3)cc2)sc2nc3n(c(=O)c12)CCC3	100*	-4	i	15	19	i	i	-1.2	-18
N#CCC(=O)Nc1ccc(C(=O)OCC(=O)Nc2ccccc2-c2ccccc2)cc1	100*	-8	i	8	-4	i	i	-1.1	-10
COc1ccccc1NC(=O)C(C)OC(=O)C1CCC(C(C)(C)C)CC1 (stereo not drawn)	100*	nt	i	28	0	i	i	-0.93	-4
CCOc1ccc(CONS(=O)(=O)c2ccc(NC(C)=O)cc2)cc1Cl	25*	7	i	3	6	23%*	i	-1.1	-8
COc1cccc(OCc2cc(C(=O)N(Cc3ccccc3)CC3CC3)no2)c1	i	-44	i	29	2	nt	nt	nt	nt
O=C(/C=C/c1ccncc1)c1ccc2c(c1)OCCO2	i	10	i	5	10	nt	nt	nt	nt
CCCCOC(=O)c1ccc(NC(=O)c2ccccc2OC)cc1	100*	-13	i	12	4	36%*	i	-1.1	-8
CC1=C(C(=O)OCc2ccccc2)C(c2ccc(-c3ccccc3)cc2)NC(=O)N1CCCCCC(=O)O (stereo not drawn)	100*	-44	i	21	-21	31%*	i	-1.1	-59
SMILES	TMEM16A inh	DNA FID counter	TMEM16A act	Apaf-1 inh	UBC13 polyUb	TMEM16A reconf	HEK293 Ca mobil	Parental YFP cnt	ClC-1 inh
Cn1ncc2c(N3CCN(c4ccc(Cl)c(Cl)c4)CC3)ncnc21	25*	-3	i	1	20	i	i	-1.1	-16
O=C(OCc1ccccn1)c1ccc(COc2ccc3ccccc3c2)o1	25*	-31	i	5	6	32%*	i	-1.1	-2
C#CCOCCOCCOCCNc1nc(N2CCN(C(=O)[C@H](CCC(=O)O)n3cc(C(N)CC(C)C)nn3)CC2)nc(N2CCN(C(=O)[C@H](Cc3ccc(O)cc3)n3cc(C(N)[C@H](C)CC)nn3)CC2)n1 (stereo partly drawn)	i	18	nt	8	-7	nt	nt	nt	nt
COc1ccc(NC(=O)CSCC(=O)N(C)CC(=O)Nc2cccc3ccccc23)cc1	i	nt	i	5	6	nt	nt	nt	nt
COCC(N)(c1ccccc1)c1nc2ccccc2n1C (stereo not drawn)	25*	-8	i	-12	-10	i	i	-1.2	-6
O=[N+]([O-])c1ccccc1Oc1ccc(S(=O)(=O)N2CCOCC2)cc1	nt	nt	i	-6	16	nt	nt	nt	nt
CC(C)COc1ccc(C2NC(=O)NC2=O)cc1 (stereo not drawn)	100*	5	i	-10	7	i	i	-0.92	-3
CCCN(CC1CC1)C(=O)CSc1ncnc2sc(C)c(C)c12	i	-26	i	-1	9	nt	nt	nt	nt
C[C@H]1NS(=O)(=O)c2ccc(Br)cc2O[C@H]1c1ccccc1	nt	nt	nt	15	nt	nt	nt	nt	nt
O=C(CCc1ccccc1)NNC(=S)NC(=O)c1ccc(Cl)cc1	100*	0	nt	3	-40	25%*	65%*	-0.89	-19
O=[N+]([O-])c1ccc(-c2nc(-c3cccs3)c(-c3cccs3)[nH]2)cc1	i	-2	i	32	-94	20%*	i	-1	3
O=C1ON=C(c2ccccc2)/C1=C\c1ccco1	i	-9	i	-6	-14	nt	nt	nt	nt
Cc1nc2ccccn2c1-c1csc(NCc2ccco2)n1	25*	-2	i	10	3	i	i	-0.96	-8
CC(C)c1ccccc1NC(=O)COC(=O)Cc1ccsc1	i	-9	i	10	-4	nt	nt	nt	nt
